Experimental data taken from ChEMBL document CHEMBL3997796 (J Med Chem, 2017).
Active and inactive are the calls of the source. The calls are words filed in the database; no cut-off is given here.

Legend:
[1] = target: T1, Ectonucleotide pyrophosphatase/phosphodiesterase family member 7 (Homo sapiens) (UniProt Q6UWV6); assay: Inhibition of ENPP7 (unknown origin) using pNPPC as substrate measured every 2 mins for 1 hr by […]
T1 sequence (whole entry): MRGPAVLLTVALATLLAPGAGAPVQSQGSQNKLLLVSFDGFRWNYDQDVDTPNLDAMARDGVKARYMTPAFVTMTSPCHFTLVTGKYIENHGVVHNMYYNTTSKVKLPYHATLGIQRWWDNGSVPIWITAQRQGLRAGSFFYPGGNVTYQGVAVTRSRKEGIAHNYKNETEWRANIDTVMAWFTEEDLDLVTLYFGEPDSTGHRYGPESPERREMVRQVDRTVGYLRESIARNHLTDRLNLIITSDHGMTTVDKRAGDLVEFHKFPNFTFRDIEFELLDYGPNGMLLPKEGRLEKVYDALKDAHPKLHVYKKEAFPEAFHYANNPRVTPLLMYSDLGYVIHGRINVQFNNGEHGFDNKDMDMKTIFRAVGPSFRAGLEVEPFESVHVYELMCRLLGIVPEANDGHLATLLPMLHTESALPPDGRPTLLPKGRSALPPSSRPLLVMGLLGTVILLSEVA
How it was run: (§1)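 10 nM ENPP6 or ENPP7, 10 μM pNPPC, compound 0–10 μM, triplicate; ENPP6 buffer 100 mM Tris, 500 mM NaCl, 0.05% Triton pH 9.0; ENPP7 buffer 50 mM Tris, 150 mM NaCl, 10 mM taurocholate pH 8.5; 405 nm absorbance every 2 min for 1 h.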

[2] = target: T2, Glycerophosphocholine cholinephosphodiesterase ENPP6 (Homo sapiens) (UniProt Q6UWR7); assay: Inhibition of ENPP6 (unknown origin) using pNPPC as substrate measured every 2 mins for 1 hr by […]; how it was run: as §1
T2 sequence (whole entry): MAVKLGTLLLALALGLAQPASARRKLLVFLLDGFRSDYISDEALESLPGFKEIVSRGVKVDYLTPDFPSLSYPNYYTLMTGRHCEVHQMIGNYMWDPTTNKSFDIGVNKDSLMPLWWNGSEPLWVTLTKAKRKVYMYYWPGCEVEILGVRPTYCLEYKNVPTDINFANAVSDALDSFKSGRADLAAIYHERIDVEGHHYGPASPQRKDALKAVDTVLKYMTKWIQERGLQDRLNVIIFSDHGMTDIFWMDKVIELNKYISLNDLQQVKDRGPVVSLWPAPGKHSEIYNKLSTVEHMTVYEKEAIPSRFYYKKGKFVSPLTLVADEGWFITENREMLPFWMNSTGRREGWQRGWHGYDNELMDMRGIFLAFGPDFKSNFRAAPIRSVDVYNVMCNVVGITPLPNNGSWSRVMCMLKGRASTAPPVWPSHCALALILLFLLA

Autotaxin [3] = target: T3, Autotaxin (Homo sapiens, UniProt Q13822); assay: Inhibition of recombinant human C-terminal FLAg-tagged ATX nucleotide pyrophosphate phosphatase activity expressed in baculovirus infected sf9 cells using pNP-TMP as substrate measured every 2 mins for 1 hr by fluorescence assay
Autotaxin [4] = target: T3, Autotaxin; assay: Inhibition of recombinant human C-terminal FLAg-tagged ATX lysophospholipase D activity expressed in baculovirus infected sf9 cells using FRET based FS-3 substrate measured every 2 mins for 1 hr by fluorescence assay

SMILES: CN1CCN(S(=O)(=O)c2cc(C(=O)Nc3cc(F)c(F)c(F)c3)c(Cl)cc2Cl)CC1
- inhibition [1]: inactive
- inhibition [2]: inactive
- inhibition (Autotaxin [3]): inactive

SMILES: O=C(Nc1cc(Cl)c(Cl)c(Cl)c1)c1cc(S(=O)(=O)N2CCOCC2)c(Cl)cc1Cl
- IC50 (Autotaxin [4]): > 1000 nM
- inhibition [1]: inactive
- inhibition [2]: inactive
- inhibition (Autotaxin [3]): inactive

SMILES: O=S(=O)(c1cc(C(=S)Nc2ccc(F)c(F)c2)c(Cl)cc1Cl)N1CCOCC1
- IC50 (Autotaxin [4]): 70 nM
- inhibition [1]: inactive
- inhibition [2]: inactive
- inhibition (Autotaxin [3]): inactive

SMILES: O=S(=O)(c1cc(C(=S)Nc2cc(Cl)c(F)c(Cl)c2)c(Cl)cc1Cl)N1CCOCC1
- IC50 (Autotaxin [4]): 98 nM
- inhibition [1]: inactive
- inhibition [2]: inactive
- inhibition (Autotaxin [3]): inactive

SMILES: O=S(=O)(c1cc(CNc2ccc(F)c(F)c2)c(Cl)cc1Cl)N1CCOCC1
- IC50 (Autotaxin [4]): > 1000 nM
- inhibition [1]: inactive
- inhibition [2]: inactive
- inhibition (Autotaxin [3]): inactive

SMILES: CN1CCN(S(=O)(=O)c2cc(C(=O)Nc3cc(Cl)c(F)c(Cl)c3)c(Cl)cc2Cl)CC1
- inhibition [1]: inactive
- inhibition [2]: inactive
- inhibition (Autotaxin [3]): inactive

SMILES: N#Cc1c(F)cc(NC(=O)c2cc(S(=O)(=O)N3CCOCC3)c(Cl)cc2Cl)cc1F
- inhibition [1]: inactive
- inhibition [2]: inactive
- inhibition (Autotaxin [3]): inactive

SMILES: O=S(=O)(c1cc(-c2nc3cc(F)c(F)cc3[nH]2)c(Cl)cc1Cl)N1CCOCC1
- IC50 (Autotaxin [4]): > 1000 nM
- inhibition [1]: inactive
- inhibition [2]: inactive
- inhibition (Autotaxin [3]): inactive

SMILES: COC(=O)c1c(F)cc(NC(=O)c2cc(S(=O)(=O)N3CCOCC3)c(Cl)cc2Cl)cc1F
- inhibition [1]: inactive
- inhibition [2]: inactive
- inhibition (Autotaxin [3]): inactive

SMILES: CN1CCN(S(=O)(=O)c2cc(C(=S)Nc3cc(Cl)c(F)c(Cl)c3)c(Cl)cc2Cl)CC1
- inhibition [1]: inactive
- inhibition [2]: inactive
- inhibition (Autotaxin [3]): inactive

SMILES: O=C(Nc1c(F)c(F)c(F)c(F)c1F)c1cc(S(=O)(=O)N2CCOCC2)c(Cl)cc1Cl
- inhibition [1]: inactive
- inhibition [2]: inactive
- inhibition (Autotaxin [3]): inactive

SMILES: O=C(Nc1cc(F)c(F)c(F)c1)c1cc(NN2CCOCC2)c(Cl)cc1Cl
- IC50 (Autotaxin [4]): > 1000 nM
- inhibition [1]: inactive
- inhibition [2]: inactive
- inhibition (Autotaxin [3]): inactive

SMILES: O=S(=O)(c1cc(N(S(=O)(=O)c2cccc(F)c2)S(=O)(=O)c2cccc(F)c2)c(Cl)cc1Cl)N1CCOCC1
- IC50 (Autotaxin [4]): > 1000 nM
- inhibition [1]: inactive
- inhibition [2]: inactive
- inhibition (Autotaxin [3]): inactive

SMILES: O=S(=O)(Nc1cccc(F)c1)c1cc(S(=O)(=O)N2CCOCC2)c(Cl)cc1Cl
- IC50 (Autotaxin [4]): > 1000 nM
- inhibition [1]: inactive
- inhibition [2]: inactive
- inhibition (Autotaxin [3]): inactive

SMILES: COc1cc(NC(=O)c2cc(S(=O)(=O)N3CCOCC3)c(Cl)cc2Cl)cc(OC)c1OC
- IC50 (Autotaxin [4]): > 1000 nM
- inhibition [1]: inactive
- inhibition [2]: inactive
- inhibition (Autotaxin [3]): inactive

SMILES: O=S(=O)(Nc1cc(F)c(F)c(F)c1)c1cc(S(=O)(=O)N2CCOCC2)c(Cl)cc1Cl
- IC50 (Autotaxin [4]): > 1000 nM
- inhibition [1]: inactive
- inhibition [2]: inactive
- inhibition (Autotaxin [3]): inactive

SMILES: COc1cc(Cl)c(C(=O)Nc2cc(F)c(C(=O)O)c(F)c2)cc1S(=O)(=O)N1CCOCC1
- IC50 (Autotaxin [4]): > 1000 nM
- inhibition [1]: inactive
- inhibition [2]: inactive
- inhibition (Autotaxin [3]): inactive

SMILES: O=S(=O)(c1cc(-c2nc3cccc(F)c3o2)c(Cl)cc1Cl)N1CCOCC1
- IC50 (Autotaxin [4]): > 1000 nM
- inhibition [1]: inactive
- inhibition [2]: inactive
- inhibition (Autotaxin [3]): inactive

SMILES: O=S(=O)(c1cc(C(=S)Nc2cccc(F)c2)c(Cl)cc1Cl)N1CCOCC1
- inhibition [1]: inactive
- inhibition [2]: inactive
- inhibition (Autotaxin [3]): inactive

SMILES: O=S(=O)(c1cc(CNc2cc(F)c(F)c(F)c2)c(Cl)cc1Cl)N1CCOCC1
- inhibition [1]: inactive
- inhibition [2]: inactive
- inhibition (Autotaxin [3]): inactive
